According to ChEMBL document CHEMBL4270665, “Biodegradable Amphipathic Peptide Hydrogels as Extended-Release System for Opioid Peptides” (J Med Chem, 2018):
The source made the active and inactive calls. No cut-off for these calls is given here. Starred links: 1 amine or outer side, 2 acyl side, 3 side chain; linkers in the order of their positions; H or OH if unused. Non-standard residues stand in square brackets, D forms with d. Residues, ends and D or L forms follow the SMILES beside them. X1 = O=C1[C@@H](N[*:1])Cc2ccccc2CN1CCC(=O)[*:2]; Dmt = Cc1cc(O)cc(C)c1C[C@H](N)C(=O)O; β3hF = N[C@H](CC(=O)O)Cc1ccccc1

Tests used:
[1] = tested on: Mus musculus; experiment: Antinociceptive activity in CD1 mouse assessed as increase in tail-flick latency at 13 umol/kg, sc measured up to 96 hrs post dose relative to control; assay type: functional
[2] = molecular target: T1, Mu-type opioid receptor (Homo sapiens, UniProt P35372); experiment: Agonist activity at human MOR expressed in human U2OS cells co-expressing enzyme acceptor-tagged beta-arrestin2 fusion protein assessed as induction of beta-arrestin2 recruitment preincubated for 90 mins measured by PathHunter assay; assay type: functional, cell-based
[3] = molecular target: T1, Mu-type opioid receptor; experiment: Agonist activity at human MOR expressed in CHO cell membranes after 60 mins by [35S]GTPgammaS binding assay; assay type: functional
Procedure, shortened: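 Membranes from CHO cells stably expressing human MOR; agonist-stimulated [35S]GTPγS binding. Potency given as EC50 and efficacy (full or partial agonism) measured at human MOR.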

[4] = tested on: Mus musculus; experiment: Antinociceptive activity in CD1 mouse assessed as increase in tail-flick latency at 3.9 umol/kg, sc measured up to 3 to 4 hrs post dose; assay type: functional, organism-based
Procedure, shortened: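 Radiant heat tail-flick test on an analgesiometer after subcutaneous injection of solutions in mice. Doses were 3.0, 3.9, 4.2 or 6.8 μmol/kg, with saline as control. Response was expressed as %MPE over time and AUC was calculated. Groups were 6−8 mice, reported as mean ± SEM, with two-way ANOVA and Bonferroni post hoc test.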

[5] = molecular target: T1, Mu-type opioid receptor; experiment: Displacement of [3H]DAMGO from human MOR expressed in CHO cell membranes after 60 mins by liquid scintillation counting
[6] = tested on: Mus musculus; experiment: Antinociceptive activity in CD1 mouse assessed as increase in tail-flick latency at 14 umol/kg, sc measured up to 96 hrs post dose relative to control; assay type: functional
[7] = Metabolic stability in C57BL/6 mouse hind limb assessed as compound remaining at 150 ul, sc measured after 72 hrs post dose by SPECT/CT analysis; assay type: ADME, organism-based, Hindlimb; conditions: read-out: Stability
Procedure, shortened: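 Hydrogel degradation was followed after subcutaneous injection in mice by determining the hydrogel volume remaining at the injection site, up to 72 h.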

[8] = tested on: Mus musculus; experiment: Antinociceptive activity in sc dosed CD1 mouse assessed as increase in tail-flick latency measured up to 3 hrs post dose; assay type: functional, organism-based
[9] = Half life in human plasma at 9 uM at 37 degC by LC-MS analysis; assay type: ADME, cell-free
Procedure, shortened: (§1)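 Peptides were incubated in human plasma at 37 °C, and samples were collected at different time points. Half-life was calculated from the degradation profile. Major metabolites were identified by LC−MS analysis of the collected samples.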

[10] = tested on: Mus musculus; experiment: Antinociceptive activity in CD1 mouse assessed as increase in tail-flick latency at 0.58 umol/kg, sc co-formulated with H-Phe-Glu-Phe-Gln-Phe-Lys-NH2 measured up to 72 hrs post dose; assay type: functional, organism-based
[11] = tested on: Mus musculus; experiment: Antinociceptive activity in sc dosed CD1 mouse assessed as increase in tail-flick latency measured up to 24 hrs post dose; assay type: functional, organism-based
[12] = Prodrug conversion in human plasma assessed as H-Dmt-DArg-Phe-Phe-Gln-Phe-Gln-OH metabolite formation at 9 uM after 30 to 45 mins by LC-MS analysis; assay type: ADME, cell-free; procedure, shortened: as §1
[13] = Prodrug conversion in human plasma assessed as H-Dmt-DArg-Phe-Phe-Gln-OH metabolite formation at 9 uM after 30 to 45 mins by LC-MS analysis; assay type: ADME, cell-free
[14] = tested on: Mus musculus; experiment: Antinociceptive activity in sc dosed CD1 mouse assessed as increase in tail-flick latency measured up to 72 hrs post dose; assay type: functional, organism-based
Procedure, shortened: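 Radiant heat tail-flick test in mice after subcutaneous injection of 150 μL per mouse. The peptide (0.56 μmol/mouse) was given coformulated with hydrogelator (2% v/w) or conjugated as a biogel (2% v/w). Hydrogelator alone and saline served as controls. Latency was followed as %MPE over time with AUC calculated. Groups were 6−8 mice, reported as mean ± SEM, with two-way ANOVA and Bonferroni post hoc test.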

[15] = Prodrug conversion in human plasma assessed as H-Dmt-DArg-Phe-OH metabolite formation at 9 uM after 30 to 45 mins by LC-MS analysis; assay type: ADME, cell-free; procedure, shortened: as §1
[16] = tested on: Mus musculus; experiment: Antinociceptive activity in CD1 mouse assessed as increase in tail-flick latency at 6.8 umol/kg, sc measured up to 8 hrs post dose; assay type: functional, organism-based
Procedure, shortened: (§2)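 Peptide given as a solution, sc, with a saline control group. Radiant-heat tail-flick test read as %MPE over time, with AUC of the time curves calculated. 6−8 mice per group, mean ± SEM. Two-way ANOVA with Bonferroni post hoc test.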

[17] = tested on: Mus musculus; experiment: Antinociceptive activity in CD1 mouse assessed as increase in tail-flick latency at 0.56 umol, sc co-formulated with H-Phe-Gln-Phe-Gln-Phe-Lys-NH2 measured up to 72 hrs post dose; assay type: functional, organism-based
Procedure, shortened: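 Mice received peptide (0.56 μmol/mouse) co-formulated with hydrogelator at 2% (v/w), sc in 150 μL per mouse. Controls were hydrogelator alone or saline. Radiant-heat tail-flick test read as %MPE over time, with AUC calculated. 6−8 mice per group, mean ± SEM. Two-way ANOVA with Bonferroni post hoc test.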

[18] = tested on: Mus musculus; experiment: Antinociceptive activity in CD1 mouse assessed as increase in tail-flick latency at 5.6 umol/kg, sc measured up to 7 hrs post dose; assay type: functional, organism-based
[19] = tested on: Mus musculus; experiment: Antinociceptive activity in CD1 mouse assessed as increase in tail-flick latency at 4.2 umol/kg, sc measured up to 3 to 4 hrs post dose; assay type: functional, organism-based; procedure, shortened: as §2
[20] = tested on: Mus musculus; experiment: Antinociceptive activity in CD1 mouse assessed as increase in tail-flick latency at 5.8 umol/kg, sc measured after 8 hrs post dose; assay type: functional, organism-based
[21] = tested on: Mus musculus; experiment: Antinociceptive activity in CD1 mouse assessed as increase in tail-flick latency at 1.8 umol/kg, sc measured after 4 hrs post dose; assay type: functional, organism-based
[22] = tested on: Mus musculus; experiment: Antinociceptive activity in CD1 mouse assessed as increase in tail-flick latency at 0.30 umol, sc co-formulated with H-Phe-Glu-Phe-Gln-Phe-Lys-NH2 measured up to 72 hrs post dose; assay type: functional, organism-based

T1 sequence (P35372 whole entry, the tested form may be a part): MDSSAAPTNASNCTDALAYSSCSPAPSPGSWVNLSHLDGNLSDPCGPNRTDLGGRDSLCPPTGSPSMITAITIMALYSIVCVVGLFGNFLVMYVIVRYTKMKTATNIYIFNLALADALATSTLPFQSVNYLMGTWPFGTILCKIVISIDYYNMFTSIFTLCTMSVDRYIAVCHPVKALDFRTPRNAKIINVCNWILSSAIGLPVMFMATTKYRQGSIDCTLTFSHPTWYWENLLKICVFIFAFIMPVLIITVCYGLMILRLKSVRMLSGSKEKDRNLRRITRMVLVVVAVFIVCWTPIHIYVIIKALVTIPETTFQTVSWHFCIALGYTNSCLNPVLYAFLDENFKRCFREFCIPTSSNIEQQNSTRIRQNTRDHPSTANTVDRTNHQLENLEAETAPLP

## Cc1cc(O)cc(C)c1C[C@H](N)C(=O)N1CCC[C@H]1C(=O)N[C@@H](Cc1c[nH]c2ccccc12)C(=O)N[C@@H](Cc1ccccc1)C(N)=O
[1]
  MPE: <80%
[2]
  Activity: inactive
[3]
  EC50: 0.1 to 0.86 nM

## Cc1cc(O)cc(C)c1C[C@H](N)C(=O)N[C@H](CCCNC(=N)N)C(=O)N[C@@H](Cc1ccccc1)C(=O)N[C@@H](Cc1ccccc1)C(=O)N[C@@H](CCC(N)=O)C(=O)N[C@@H](Cc1ccccc1)C(=O)N[C@@H](CCC(N)=O)C(=O)O
[4]
  Activity: Active
[3]
  EC50: 47.5 nM
[5]
  Ki: 6.16 nM

## Cc1cc(O)cc(C)c1C[C@H](N)C(=O)N1CCC[C@H]1C(=O)N[C@@H](Cc1ccccc1)C(=O)N[C@@H](Cc1ccccc1)C(N)=O
[6]
  MPE: <80%
[2]
  Activity: inactive
[3]
  EC50: 0.1 to 0.86 nM

## Cc1cc(O)cc(C)c1C[C@H](N)C(=O)N[C@H](CCCNC(=N)N)C(=O)N[C@H]1Cc2ccccc2CN(CCC(=O)N[C@@H](Cc2ccccc2)C(=O)N[C@@H](CCC(N)=O)C(=O)N[C@@H](Cc2ccccc2)C(=O)N[C@@H](CCC(N)=O)C(=O)N[C@@H](Cc2ccccc2)C(=O)N[C@@H](CCCCN)C(N)=O)C1=O (H-[Dmt][dR][X1]FQFQFK-NH2)
[5]
  Ki: 5 to 141 nM

## H-FQFQFK-NH2
[7]
  remaining at 72 h: 20%

## Cc1cc(O)cc(C)c1C[C@H](N)C(=O)N[C@H](CCCNC(=N)N)C(=O)N[C@@H](Cc1ccccc1)C(=O)N[C@@H](Cc1ccccc1)C(=O)N[C@@H](CCC(N)=O)C(=O)N[C@H](CC(=O)N[C@@H](Cc1ccccc1)C(=O)N[C@@H](CCC(N)=O)C(=O)N[C@@H](Cc1ccccc1)C(=O)N[C@@H](CCCCN)C(N)=O)Cc1ccccc1 (H-[Dmt][dR]FFQ[β3hF]FQFK-NH2)
[8]
  Activity: inactive
[9]
  half-life at 9 µM: 123 min
[10]
  Activity: inactive
[5]
  Ki: 5 to 141 nM

## Cc1cc(O)cc(C)c1C[C@H](N)C(=O)N1CCC[C@H]1C(=O)N[C@@H](Cc1ccccc1)C(=O)N[C@@H](Cc1ccccc1)C(=O)N[C@@H](CCC(N)=O)C(=O)N[C@@H](Cc1ccccc1)C(=O)N[C@@H](CCC(N)=O)C(=O)N[C@@H](Cc1ccccc1)C(=O)N[C@@H](CCCCN)C(N)=O (H-[Dmt]PFFQFQFK-NH2)
[5]
  Ki: 5 to 141 nM

## Cc1cc(O)cc(C)c1C[C@H](N)C(=O)N[C@H](CCCCN)C(=O)N[C@@H](Cc1ccccc1)C(=O)N[C@@H](Cc1ccccc1)C(=O)N[C@@H](CCC(N)=O)C(=O)N[C@@H](Cc1ccccc1)C(=O)N[C@@H](CCC(N)=O)C(=O)N[C@@H](Cc1ccccc1)C(=O)N[C@@H](CCCCN)C(N)=O (H-[Dmt][dK]FFQFQFK-NH2)
[11]
  Activity: Active
[5]
  Ki: 5 to 141 nM

## Cc1cc(O)cc(C)c1C[C@H](N)C(=O)N[C@H](CCCNC(=N)N)C(=O)N[C@@H](Cc1ccccc1)C(=O)N[C@@H](Cc1ccccc1)C(=O)N[C@@H](CCC(N)=O)C(=O)N[C@@H](Cc1ccccc1)C(=O)N[C@@H](CCC(N)=O)C(=O)N[C@@H](Cc1ccccc1)C(=O)N[C@@H](CCCCN)C(N)=O (H-[Dmt][dR]FFQFQFK-NH2)
[12]
  Drug metabolism: Metabolite_Detected
[9]
  half-life at 9 µM: 16 min
[13]
  Drug metabolism: Metabolite_Detected
[14]
  Activity: Active
[15]
  Drug metabolism: Metabolite_Detected

## Cc1cc(O)cc(C)c1C[C@H](N)C(=O)N[C@H](CCCNC(=N)N)C(=O)N[C@@H](Cc1ccccc1)C(=O)O
[3]
  EC50: 3.67 nM
[5]
  Ki: 0.52 nM
[16]
  Activity: Active

## Cc1cc(O)cc(C)c1C[C@H](N)C(=O)N1CCC[C@H]1C(=O)N[C@@H](Cc1c[nH]c2ccccc12)C(=O)N[C@@H](Cc1ccccc1)C(=O)N[C@@H](CCC(N)=O)C(=O)N[C@@H](Cc1ccccc1)C(=O)N[C@@H](CCC(N)=O)C(=O)N[C@@H](Cc1ccccc1)C(=O)N[C@@H](CCCCN)C(N)=O (H-[Dmt]PWFQFQFK-NH2)
[5]
  Ki: 5 to 141 nM

## Cc1cc(O)cc(C)c1C[C@H](N)C(=O)N[C@H](CCCNC(=N)N)C(=O)N[C@@H](Cc1ccccc1)C(=O)N[C@@H](Cc1ccccc1)C(N)=O
[17]
  Activity: Active
[2]
  Activity: inactive
[18]
  Activity: Active
[3]
  EC50: 0.19 nM
[5]
  Ki: 0.037 nM

## Cc1cc(O)cc(C)c1C[C@H](N)C(=O)N[C@H](CCCNC(=N)N)C(=O)N[C@@H](Cc1ccccc1)C(=O)N[C@@H](Cc1ccccc1)C(=O)N[C@@H](CCC(N)=O)C(=O)O
[19]
  Activity: Active
[3]
  EC50: 0.28 nM
[5]
  Ki: 0.34 nM

## Cc1cc(O)cc(C)c1C[C@H](N)C(=O)N[C@H](CCCCN)C(=O)N[C@@H](Cc1ccccc1)C(=O)N[C@@H](Cc1ccccc1)C(N)=O
[17]
  Activity: Active
[2]
  Activity: inactive
[20]
  Activity: Active
[3]
  EC50: 0.1 to 0.86 nM

## Cc1cc(O)cc(C)c1C[C@H](N)C(=O)N[C@H](CCCNC(=N)N)C(=O)N[C@H]1Cc2ccccc2CN(CCC(N)=O)C1=O
[21]
  Activity: Active
[22]
  Activity: Active
[2]
  Activity: inactive

## Cc1cc(O)cc(C)c1C[C@H](N)C(=O)N[C@H](CCCCN)C(=O)N[C@@H](Cc1ccccc1)C(=O)N[C@@H](Cc1ccccc1)C(=O)N[C@@H](CCC(=O)O)C(=O)N[C@@H](Cc1ccccc1)C(=O)N[C@@H](CCC(N)=O)C(=O)N[C@@H](Cc1ccccc1)C(=O)N[C@@H](CCCCN)C(N)=O (H-[Dmt][dK]FFEFQFK-NH2)
[11]
  Activity: Active
[5]
  Ki: 5 to 141 nM

## Cc1cc(O)cc(C)c1C[C@H](N)C(=O)N1CCC[C@H]1C(=O)N[C@@H](Cc1ccccc1)C(=O)N[C@@H](Cc1ccccc1)C(=O)N[C@@H](CCC(=O)O)C(=O)N[C@@H](Cc1ccccc1)C(=O)N[C@@H](CCC(N)=O)C(=O)N[C@@H](Cc1ccccc1)C(=O)N[C@@H](CCCCN)C(N)=O
[5]
  Ki: 5 to 141 nM

## H-FEFQFK-NH2
[7]
  remaining at 72 h: 20%

## N=C(N)NCCC[C@@H](NC(=O)[C@@H](N)Cc1ccc(O)cc1)C(=O)N[C@@H](Cc1ccccc1)C(=O)N[C@@H](Cc1ccccc1)C(=O)N[C@@H](CCC(N)=O)C(=O)N[C@@H](Cc1ccccc1)C(=O)N[C@@H](CCC(N)=O)C(=O)N[C@@H](Cc1ccccc1)C(=O)N[C@@H](CCCCN)C(N)=O
[9]
  half-life at 9 µM: 18 min
